Measured values as given in ChEMBL document CHEMBL1142973, “Enzymatically activated cycloSal-d4T-monophosphates: The third generation of cycloSal-pronucleotides” (J Med Chem, 2007).

What was measured:
[1] = tested on: Human immunodeficiency virus 1; experiment: Antiviral activity against HIV1 in CEM/0 cells; assay type: functional, organism-based; details: Human immunodeficiency virus 1, CCRF-CEM
Procedure, shortened: (§1)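 CEM/0 cells at 4 × 10^5 cells/mL infected with HIV (HIV-1, or HIV-2 strain ROD) at ~100 CCID50 per mL; virus stocks from infected MT-4 cell supernatants. Mixed 1:1 with compound dilutions, 4-5 days; giant cell formation scored microscopically. EC50, means of two to three independent experiments.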

[2] = tested on: Human immunodeficiency virus 2; experiment: Antiviral activity against HIV2 ROD in CEM/TK- cells; assay type: functional, organism-based; details: Human immunodeficiency virus 2, ROD
Procedure, shortened: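 Thymidine kinase-deficient CEM/TK- cells at 4 × 10^5 cells/mL infected with HIV-2 (ROD, MT-4-grown stock) at ~100 CCID50/mL; mixed 1:1 with compound dilutions; giant cell formation scored microscopically after 4-5 days. EC50 as means of two to three independent experiments.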

[3] = Chemical stability in phosphate buffer at pH 7.3; assay type: physicochemical
Procedure, shortened: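 Triesters incubated in aqueous 25 mM phosphate buffer, pH 7.3; hydrolysis products (d4TMP, salicyl alcohol) followed by HPLC to give half-lives.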

[4] = tested on: Human immunodeficiency virus 2; experiment: Antiviral activity against HIV2 ROD in CEM/0 cells; assay type: functional, organism-based; details: Human immunodeficiency virus 2, ROD, CCRF-CEM; procedure, shortened: as §1
[5] = Hydrolysis half life in CEM cell extracts at pH 6.9; assay type: ADME; details: human, CEM (CCRF-CEM) cell extracts
[6] = Hydrolysis half life in […]/FCS medium at pH 7.6; assay type: ADME; details: cattle, […]/FCS culture medium
Procedure, shortened: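 Incubated in RPMI-1640 culture medium with 10% heat-inactivated fetal calf serum, pH 7.6; cleavage products followed by HPLC to derive half-lives.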

[7] = Hydrolysis half life in human serum at pH 6.8; assay type: ADME, cell-free
Procedure, shortened: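 Incubation in human serum pooled from hospital blood samples, pH 6.8, without acetic acid stop; products analysed by HPLC; half-life determined.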

SMILES	EC50 [1]	EC50 [2]	half-life [3]	EC50 [4]	half-life [5]	half-life [6]	half-life [7]
Cc1cn([C@H]2C=C[C@@H](COP3(=O)OCc4cc(Br)ccc4O3)O2)c(=O)[nH]c1=O (stereo partly specified)	0.14 µM	15 µM	0.88 h	0.26 µM	–	–	–
Cc1cn([C@H]2C=C[C@@H](COP3(=O)OCc4cc(C=O)cc(C(C)(C)C)c4O3)O2)c(=O)[nH]c1=O (stereo partly specified)	0.45 µM	17.5 µM	0.95 h	0.6 µM	–	–	–
Cc1cn([C@H]2C=C[C@@H](COP3(=O)OCc4cc(CCC(=O)OCOC(=O)C(C)C)ccc4O3)O2)c(=O)[nH]c1=O (stereo partly specified)	0.26 µM	1.73 µM	3.9 h	0.6 µM	0.9 h	–	–
Cc1cn([C@H]2C=C[C@@H](COP3(=O)OCc4cc(C=O)ccc4O3)O2)c(=O)[nH]c1=O (stereo partly specified)	0.41 µM	5 µM	0.18 h	0.15 µM	–	–	–
Cc1cc(C=O)cc2c1OP(=O)(OC[C@@H]1C=C[C@H](n3cc(C)c(=O)[nH]c3=O)O1)OC2 (stereo partly specified)	–	–	0.35 h	–	–	–	–
Cc1cn([C@H]2C=C[C@@H](COP3(=O)OCc4cc(CCC(=O)OCOC(=O)C(C)(C)C)ccc4O3)O2)c(=O)[nH]c1=O (stereo partly specified)	0.23 µM	0.7 µM	5.6 h	0.33 µM	0.38 h	–	–
Cc1cn([C@H]2C=C[C@@H](COP3(=O)OCc4cc([N+](=O)[O-])ccc4O3)O2)c(=O)[nH]c1=O (stereo partly specified)	0.29 µM	40 µM	–	0.4 µM	–	–	–
Cc1cn([C@H]2C=C[C@@H](COP3(=O)OCc4cccc(C(C)(C)C)c4O3)O2)c(=O)[nH]c1=O (stereo partly specified)	0.18 µM	0.33 µM	73 h	0.65 µM	–	–	–
Cc1cccc2c1OP(=O)(OC[C@@H]1C=C[C@H](n3cc(C)c(=O)[nH]c3=O)O1)OC2 (stereo partly specified)	0.06 µM	0.05 µM	17.5 h	0.07 µM	14.5 h	–	–
CC(=O)OC(OC(C)=O)c1cc2c(c(C(C)(C)C)c1)OP(=O)(OC[C@@H]1C=C[C@H](n3cc(C)c(=O)[nH]c3=O)O1)OC2 (stereo partly specified)	0.32 µM	3 µM	7 h	0.75 µM	0.12 h	4.7 h	8.7 h
CC(=O)OC(OC(C)=O)c1ccc2c(c1)COP(=O)(OC[C@@H]1C=C[C@H](n3cc(C)c(=O)[nH]c3=O)O1)O2 (stereo partly specified)	0.42 µM	10.5 µM	1.2 h	0.4 µM	0.08 h	0.9 h	1.5 h
CC(=O)OC(OC(C)=O)c1cc(C)c2c(c1)COP(=O)(OC[C@@H]1C=C[C@H](n3cc(C)c(=O)[nH]c3=O)O1)O2 (stereo partly specified)	–	–	2.3 h	–	0.08 h	1.5 h	3.6 h
Cc1cn([C@H]2C=C[C@@H](CO)O2)c(=O)[nH]c1=O [STAVUDINE]	0.48 µM	47.5 µM	–	0.63 µM	–	–	–
